The record followed here is publication PMC9052575 (RSC Advances, 2020).

What is called IC50 is the concentration that gives 50% inhibition.

In one test the test system is MCF-7 cells. As to the kind of experiment: MTT anti-proliferative assay, MCF-7. Conditions: for IC50: read-out: IC50 against MCF-7 cells. Format: cell-based, human.
The next test has as its system MDA-MB-231 cells. As to the kind of experiment: MTT anti-proliferative assay, MDA-MB-231. Type of test: cell-based, human. Conditions: read-out: IC50 against MDA-MB-231 cells.
In the next test the test system is HEK-293 cells. As to the kind of experiment: MTT toxicity assay, normal/non-tumor HEK-293 cells. Conditions: Homo sapiens, HEK293, read-out: IC50 against HEK-293 cells. Type of test: cell-based. Summed up: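 HEK-293 cells seeded at 5000 cells/well in triplicate. After 24 h, exposed for 24 h at 37 °C and 5% CO2 to test compound at 1–100 μM, diluted in complete DMEM. MTT (5 mg mL−1 stock in PBS) added for 2 h, then 10% SDS/10 mM HCl for 16 h at 37 °C. OD read at 570 nm.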
(Tetrazolium assays rely on reduction of a dye to a coloured formazan, in cell work by metabolically active cells.)

Setting [1] is: MTT assay, 24 hours treatment, 1-100 μM.

Where two headings read alike, the source gives them in different places. Bounds are passed on as bounds.

`COc1ccc(/C=C/C(=O)c2ccc(OCc3cn(CCN4C(=O)c5cccc6cccc(c56)C4=O)nn3)cc2)cc1` [12b, (E)-2-(2-(4-((4-(3-(4-Methoxyphenyl)acryloyl)phenoxy)methyl)-1H-1,2,3-triazol-1-yl)ethyl)-1H-benzo[de]isoquinoline-1,3(2H)-dione]: the IC50 in the test on MCF-7 cells (Homo sapiens, MCF7, 24 h) was over 100 µM; with MDA-MB-231 cells (Homo sapiens, MDA-MB-231, 24 h), over 100 µM.

On to `COc1ccc(OC)c(/C=C/C(=O)c2ccc(OCc3cn(CCN4C(=O)c5cccc6cccc(c56)C4=O)nn3)cc2)c1` [12c, (E)-2-(2-(4-((4-(3-(2,5-Dimethoxyphenyl)acryloyl)phenoxy)methyl)-1H-1,2,3-triazol-1-yl)ethyl)-1H-benzo[de]isoquinoline-1,3(2H)-dione], for which the IC50 is over 100 µM in the test with MCF-7 cells (Homo sapiens, MCF7, 24 h) and over 100 µM in the test on MDA-MB-231 cells (Homo sapiens, MDA-MB-231, 24 h).

In the case of `O=C(/C=C/c1ccc([N+](=O)[O-])cc1)c1ccc(OCc2cn(CCN3C(=O)c4cccc5cccc(c45)C3=O)nn2)cc1` [12d, (E)-2-(2-(4-((4-(3-(4-Nitrophenyl)acryloyl)phenoxy)methyl)-1H-1,2,3-triazol-1-yl)ethyl)-1H-benzo[de]isoquinoline-1,3(2H)-dione], the IC50 was over 100 µM in the test on MCF-7 cells (Homo sapiens, MCF7, 24 h) and over 100 µM in the test on MDA-MB-231 cells (Homo sapiens, MDA-MB-231, 24 h).

With `O=C(C=Cc1ccccc1)c1ccc(OCc2cn(CCCN3C(=O)c4cccc5cccc(c45)C3=O)nn2)cc1` [12e, 2-(3-(4-((4-Cinnamoylphenoxy)methyl)-1H-1,2,3-triazol-1-yl)propyl)-1H-benzo[de]isoquinoline-1,3(2H)-dione], the IC50 was over 100 µM in the test with MCF-7 cells (Homo sapiens, MCF7, 24 h) and over 100 µM with MDA-MB-231 cells (Homo sapiens, MDA-MB-231, 24 h).

In the case of `COc1ccc(/C=C/C(=O)c2ccc(OCc3cn(CCCN4C(=O)c5cccc6cccc(c56)C4=O)nn3)cc2)cc1` [12f, (E)-2-(3-(4-((4-(3-(4-Methoxyphenyl)acryloyl)phenoxy)methyl)-1H-1,2,3-triazol-1-yl)propyl)-1H-benzo[de]isoquinoline-1,3(2H)-dione], the half-maximal inhibitory concentration (IC50) in the test on MCF-7 cells (Homo sapiens, MCF7, 24 h) was over 100 µM; in the test with MDA-MB-231 cells (Homo sapiens, MDA-MB-231, 24 h), over 100 µM.

As to `COc1ccc(OC)c(/C=C/C(=O)c2ccc(OCc3cn(CCCN4C(=O)c5cccc6cccc(c56)C4=O)nn3)cc2)c1` [12g, (E)-2-(3-(4-((4-(3-(2,5-Dimethoxyphenyl)acryloyl)phenoxy)methyl)-1H-1,2,3-triazol-1-yl)propyl)-1H-benzo[de]isoquinoline-1,3(2H)-dione], the half-inhibitory concentration (IC50) in the test on MCF-7 cells (Homo sapiens, MCF7, 24 h) was over 100 µM; in the test with MDA-MB-231 cells (Homo sapiens, MDA-MB-231, 24 h), over 100 µM.

Consider `O=C(/C=C/c1ccc([N+](=O)[O-])cc1)c1ccc(OCc2cn(CCCN3C(=O)c4cccc5cccc(c45)C3=O)nn2)cc1` [12h, (E)-2-(3-(4-((4-(3-(4-nitrophenyl)acryloyl)phenoxy)methyl)-1H-1,2,3-triazol-1-yl)propyl)-1H-benzo[de]isoquinoline-1,3(2H)-dione], for which the IC50 was over 100 µM with MCF-7 cells (Homo sapiens, MCF7, 24 h) and over 100 µM in the test on MDA-MB-231 cells (Homo sapiens, MDA-MB-231, 24 h).

For `CC(=O)N1N=C(c2ccc(OCc3cn(CCN4C(=O)c5cccc6cccc(c56)C4=O)nn3)cc2)CC1c1ccccc1` (stereo not shown) [13a, 2-(2-(4-((4-(1-Acetyl-5-phenyl-4,5-dihydro-1H-pyrazol-3-yl)phenoxy)methyl)-1H-1,2,3-triazol-1-yl)ethyl)-1H-benzo[de]isoquinoline-1,3(2H)-dione], the IC50 with MCF-7 cells (Homo sapiens, MCF7, 24 h) was over 100 µM; in the test with MDA-MB-231 cells (Homo sapiens, MDA-MB-231, 24 h), over 100 µM.

As to `COc1ccc(C2CC(c3ccc(OCc4cn(CCN5C(=O)c6cccc7cccc(c67)C5=O)nn4)cc3)=NN2C(C)=O)cc1` (stereo not shown) [13b, 2-(2-(4-((4-(1-Acetyl-5-(4-methoxyphenyl)-4,5-dihydro-1H-pyrazol-3-yl)phenoxy)methyl)-1H-1,2,3-triazol-1-yl)ethyl)-1H-benzo[de]isoquinoline-1,3(2H)-dione], the IC50 with MCF-7 cells (Homo sapiens, MCF7, 24 h) is over 100 µM; with MDA-MB-231 cells (Homo sapiens, MDA-MB-231, 24 h), over 100 µM.

On to `COc1ccc(OC)c(C2CC(c3ccc(OCc4cn(CCN5C(=O)c6cccc7cccc(c67)C5=O)nn4)cc3)=NN2C(C)=O)c1` (stereo not shown) [13c, 2-(2-(4-((4-(1-Acetyl-5-(2,5-dimethoxyphenyl)-4,5-dihydro-1H-pyrazol-3-yl)phenoxy)methyl)-1H-1,2,3-triazol-1-yl)ethyl)-1H-benzo[de]isoquinoline-1,3(2H)-dione], for which the IC50 was over 100 µM with MCF-7 cells (Homo sapiens, MCF7, 24 h) and over 100 µM in the test with MDA-MB-231 cells (Homo sapiens, MDA-MB-231, 24 h).

For the compound `CC(=O)N1N=C(c2ccc(OCc3cn(CCN4C(=O)c5cccc6cccc(c56)C4=O)nn3)cc2)CC1c1ccc([N+](=O)[O-])cc1` (stereo not shown) [13d, 2-(2-(4-((4-(1-Acetyl-5-(4-nitrophenyl)-4,5-dihydro-1H-pyrazol-3-yl)phenoxy)methyl)-1H-1,2,3-triazol-1-yl)ethyl)-1H-benzo[de]isoquinoline-1,3(2H)-dione], the IC50 with MCF-7 cells (Homo sapiens, MCF7, 24 h) was over 100 µM; with MDA-MB-231 cells (Homo sapiens, MDA-MB-231, 24 h), over 100 µM.

On to `CC(=O)N1N=C(c2ccc(OCc3cn(CCCN4C(=O)c5cccc6cccc(c56)C4=O)nn3)cc2)CC1c1ccccc1` (stereo not shown) [13e, 2-(3-(4-((4-(1-Acetyl-5-phenyl-4,5-dihydro-1H-pyrazol-3-yl)phenoxy)methyl)-1H-1,2,3-triazol-1-yl)propyl)-1H-benzo[de]isoquinoline-1,3(2H)-dione], for which the IC50 was over 100 µM in the test with MCF-7 cells (Homo sapiens, MCF7, 24 h) and over 100 µM in the test on MDA-MB-231 cells (Homo sapiens, MDA-MB-231, 24 h).

In the case of `COc1ccc(C2CC(c3ccc(OCc4cn(CCCN5C(=O)c6cccc7cccc(c67)C5=O)nn4)cc3)=NN2C(C)=O)cc1` (stereo not shown) [13f, 2-(3-(4-((4-(1-Acetyl-5-(4-methoxyphenyl)-4,5-dihydro-1H-pyrazol-3-yl)phenoxy)methyl)-1H-1,2,3-triazol-1-yl)propyl)-1H-benzo[de]isoquinoline-1,3(2H)-dione], the IC50 with MCF-7 cells (Homo sapiens, MCF7, 24 h) was 98.1 µM; with MDA-MB-231 cells (Homo sapiens, MDA-MB-231, 24 h), over 100 µM; in the test with HEK-293 cells it was over 100 µM. Also, the “IC50 against MCF-7 cells” value in the test with MCF-7 cells (setting [1]) is “moderate cytotoxicity”.

As to `COc1ccc(OC)c(C2CC(c3ccc(OCc4cn(CCCN5C(=O)c6cccc7cccc(c67)C5=O)nn4)cc3)=NN2C(C)=O)c1` (stereo not shown) [13g, 2-(3-(4-((4-(1-Acetyl-5-(2,5-dimethoxyphenyl)-4,5-dihydro-1H-pyrazol-3-yl)phenoxy)methyl)-1H-1,2,3-triazol-1-yl)propyl)-1H-benzo[de]isoquinoline-1,3(2H)-dione], the IC50 with MCF-7 cells (Homo sapiens, MCF7, 24 h) was 62.2 µM; in the test on MDA-MB-231 cells (Homo sapiens, MDA-MB-231, 24 h), over 100 µM; in the test on HEK-293 cells, over 100 µM. For the same compound, the “IC50 against MCF-7 cells” value in the test on MCF-7 cells (setting [1]) is “moderate cytotoxicity”.

`CC(=O)N1N=C(c2ccc(OCc3cn(CCCN4C(=O)c5cccc6cccc(c56)C4=O)nn3)cc2)CC1c1ccc([N+](=O)[O-])cc1` (stereo not shown) [13h, 2-(3-(4-((4-(1-Acetyl-5-(4-nitrophenyl)-4,5-dihydro-1H-pyrazol-3-yl)phenoxy)methyl)-1H-1,2,3-triazol-1-yl)propyl)-1H-benzo[de]isoquinoline-1,3(2H)-dione]: the IC50 in the test on MCF-7 cells (Homo sapiens, MCF7, 24 h) is over 100 µM; with MDA-MB-231 cells (Homo sapiens, MDA-MB-231, 24 h), over 100 µM.

As to `O=C(/C=C/[c-]1cccc1)c1ccc(OCc2cn(CCN3C(=O)c4cccc5cccc(c45)C3=O)nn2)cc1.[Fe+2].c1cc[cH-]c1` [14a, (E)-2-(2-(4-((4-(3-Ferrocenyl-acryloyl)phenoxy)methyl)-1H-1,2,3-triazol-1-yl)ethyl)-1H-benzo[de]isoquinoline-1,3(2H)-dione], the IC50 with MCF-7 cells (setting [1]) and in the test on MDA-MB-231 cells (setting [1]) was over 100 µM in each case.

Turning to `CC(CN1C(=O)c2cccc3cccc(c23)C1=O)n1cc(COc2ccc(C(=O)/C=C/[c-]3cccc3)cc2)nn1.[Fe+2].c1cc[cH-]c1` (stereo not shown) [14b, (E)-2-(2-(4-((4-(3-Ferrocenyl-acryloyl)phenoxy)methyl)-1H-1,2,3-triazol-1-yl)propyl)-1H-benzo[de]isoquinoline-1,3(2H)-dione], the IC50 in the test on MCF-7 cells (setting [1]) and in the test on MDA-MB-231 cells (setting [1]) was over 100 µM throughout.

Regarding `CC(=O)N1N=C(c2ccc(OCc3cn(CCN4C(=O)c5cccc6cccc(c56)C4=O)nn3)cc2)CC1[c-]1cccc1.[Fe+2].c1cc[cH-]c1` (stereo not shown) [15a, 2-(2-(4-((4-(1-Acetyl-5-ferrocenyl-4,5-dihydro-1H-pyrazol-3-yl)phenoxy)methyl)-1H-1,2,3-triazol-1-yl)ethyl)-1H-benzo[de]isoquinoline-1,3(2H)-dione], the IC50 in the test on MCF-7 cells (setting [1]) and with MDA-MB-231 cells (setting [1]) was over 100 µM each time.

As to `CC(=O)N1N=C(c2ccc(OCc3cn(C(C)CN4C(=O)c5cccc6cccc(c56)C4=O)nn3)cc2)CC1[c-]1cccc1.[Fe+2].c1cc[cH-]c1` (stereo not shown) [15b, 2-(2-(4-((4-(1-Acetyl-5-ferrocenyl-4,5-dihydro-1H-pyrazol-3-yl)phenoxy)methyl)-1H-1,2,3-triazol-1-yl)propyl)-1H-benzo[de]isoquinoline-1,3(2H)-dione], the IC50 in the test on MCF-7 cells (setting [1]) and with MDA-MB-231 cells (setting [1]) was over 100 µM in each case.

With `CC1=CC(=O)c2c(O)cccc2C1=O` [Plumbagin, reference compound], the IC50 in the test with MCF-7 cells (Homo sapiens, MCF7, 24 h) came to 3.5 µM.
